hERG protect – shields human hERG channel from block by proarrhythmic agents; AID 1511; CHO-hERG, FluxOR thallium flux, dofetilide IC70 present; activation (rescue from dofetilide block), less the hit threshold, % at 10 µM; 310,000 compounds, 0.51% hits; Q12809;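 active = activation above the mean of controls blocked by dofetilide plus 5 SD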;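 note: thallium influx through hERG after potassium depolarization seen as dye fluorescence rise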
Target sequence (Q12809 whole entry, looked up): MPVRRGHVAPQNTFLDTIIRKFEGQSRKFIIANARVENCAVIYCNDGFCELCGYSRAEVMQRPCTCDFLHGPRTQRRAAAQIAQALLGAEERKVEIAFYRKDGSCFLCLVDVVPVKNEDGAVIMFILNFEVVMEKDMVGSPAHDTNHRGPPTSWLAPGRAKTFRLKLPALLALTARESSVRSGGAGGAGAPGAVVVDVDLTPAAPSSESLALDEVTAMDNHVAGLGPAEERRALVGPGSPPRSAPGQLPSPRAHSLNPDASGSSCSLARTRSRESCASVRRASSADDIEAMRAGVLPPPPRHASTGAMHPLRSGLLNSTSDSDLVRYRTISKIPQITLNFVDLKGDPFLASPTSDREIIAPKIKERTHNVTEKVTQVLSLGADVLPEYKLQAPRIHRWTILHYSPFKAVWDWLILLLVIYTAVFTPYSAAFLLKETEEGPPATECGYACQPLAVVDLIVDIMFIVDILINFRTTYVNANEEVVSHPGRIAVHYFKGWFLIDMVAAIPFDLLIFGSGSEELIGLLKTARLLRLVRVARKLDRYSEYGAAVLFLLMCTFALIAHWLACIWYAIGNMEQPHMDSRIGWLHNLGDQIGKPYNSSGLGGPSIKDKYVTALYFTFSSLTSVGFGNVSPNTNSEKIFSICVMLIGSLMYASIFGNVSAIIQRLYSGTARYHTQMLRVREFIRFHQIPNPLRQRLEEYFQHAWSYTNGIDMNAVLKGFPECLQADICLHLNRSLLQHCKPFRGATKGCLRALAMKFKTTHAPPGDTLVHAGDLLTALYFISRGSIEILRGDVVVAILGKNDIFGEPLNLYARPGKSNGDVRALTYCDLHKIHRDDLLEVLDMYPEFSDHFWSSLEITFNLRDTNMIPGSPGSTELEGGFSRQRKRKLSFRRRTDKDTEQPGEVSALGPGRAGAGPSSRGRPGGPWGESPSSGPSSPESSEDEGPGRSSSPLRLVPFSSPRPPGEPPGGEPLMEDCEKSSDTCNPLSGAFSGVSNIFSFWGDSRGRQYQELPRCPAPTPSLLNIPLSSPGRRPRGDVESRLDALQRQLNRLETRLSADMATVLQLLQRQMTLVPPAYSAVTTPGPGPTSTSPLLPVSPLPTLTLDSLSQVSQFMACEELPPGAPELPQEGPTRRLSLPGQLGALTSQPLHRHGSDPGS
KCNQ1 pot – potentiators or activators of human KCNQ1 potassium channel; P51787; CHO-K1 KCNQ1, thallium flux FluxOR fluorescence; stronger effect = higher value; B-score at 10 µM; 310,000 compounds, 0.35% hits; AID 2648;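 active = fluorescence ratio B-score, a plate-corrected score, at least three library SD, with initial intensity B-score within 5 SD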
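Doses: Single concentration per compound, DMSO matched to controls | Test system: KCNQ1-transfected CHO-K1 cells | Timing: 90 min dye loading and 20 min compound exposure, both at room temperature | Measured by: Kinetic FluxOR thallium fluorescence, 10-s 1-Hz baseline, 110-s post-stimulus read | Medium: Assay buffer with matched DMSO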
KCNK3 block – human KCNK3 channel inhibition, primary screen; CHO-KCNK3 thallium flux, FluxOR fluorescence; stronger effect = lower value; O14649; 340,000 compounds, 0.84% hits; B-score at 10 µM; AID 602410;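 active = B-score under library mean minus 4 SD, starting fluorescence ratio at most library mean plus 5 SD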;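 note: more negative B-score means stronger inhibition of thallium flux through KCNK3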
KCNK9 block – human KCNK9 channel inhibition. AID 488922. Q9NPC2. HEK293 KCNK9, FluxOR thallium flux fluorescence; stronger effect = lower value. 310,000 compounds, 1.2% hits. B-score at 10 µM;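 active = ratio B-score over 3 SD below the library mean, with starting fluorescence within 5 SD of its mean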;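 note: negative B-score means less thallium flux so channel inhibition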
KCNQ1 block – human KCNQ1 channel inhibition. P51787. CHO-K1 KCNQ1, FluxOR thallium flux fluorescence; stronger effect = higher value. B-score at 10 µM. 310,000 compounds, 1.3% hits;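 active = compounds whose thallium flux B-score, printed positive for inhibition, exceeds three library SD while starting fluorescence stays within three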;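 note: channel opened by potassium depolarization with thallium stimulus after 20 min compound exposure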
KCNK9 block conf – confirmation of human KCNK9 potassium channel inhibitors. shares compounds with KCNK9 block. HEK293 KCNK9 cells, FluxOR thallium flux fluorescence. inhibition, % at 10 µM. 4,900 compounds, 43% hits;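 active = thallium signal inhibited by more than 5 SD of the compound-free buffer control wells, on both duplicate plates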;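 note: 0% = assay buffer control wells without compound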
Kir2-1 spec – tests whether KCNK9 modulators also affect mouse Kir2.1; shares compounds with KCNK9 block; Kir2.1 cells, FluxOR thallium flux fluorescence; inhibition, % at 10 µM; 4,900 compounds, 4% hits;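 active = thallium signal drop more than 5 SD beyond the mean of the no-compound control wells, seen in both duplicate plates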;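 note: signal is fluorescence rise after thallium addition divided by baseline fluorescence; plate controls were assay buffer only for no effect and full block by chlorpromazine control for full effect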
HEK293 Tl ctr – second counter-screen for KCNK9 modulators: effect in non-induced cells; shares compounds with KCNK9 block; non-induced KCNK9-HEK293, FluxOR thallium flux; inhibition, % at 10 µM; 4,900 compounds, 40% hits;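 active = thallium signal drop beyond 5 SD of the untreated control mean, on both duplicate plates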;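 note: plate controls were buffer only IC0 wells for no effect and SID17386958 at its maximal inhibitory level for full effect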
The depositor's hits bear a star; i = inactive; · = not tested or not shown. This is a sample that favours compounds with a hit; in the whole collection about 3.1% have one here.

SMILES | hERG protect | KCNQ1 pot | KCNK3 block | KCNK9 block | KCNQ1 block | KCNK9 block conf | Kir2-1 spec | HEK293 Tl ctr
CCCCC/S(CC1CC1(Cl)Cl)=N\S(=O)(=O)c1ccc(C)cc1 (stereo unspecified) | -7 | i | i | i | i | · | · | ·
Cc1ccc(/C=C/C(=O)Nc2ccc(Oc3ccccc3)cc2)o1 | -11 | i | i | i | i | i | i | i
CCCCCCNC(=O)c1cccc(-c2ccc(C)c3ccccc23)n1 | -11 | i | i | i | i | i | i | i
O=c1ccc2c(o1)/C(=C/C=C(Cl)Cl)CCC2 | -3 | i | i | -12* | i | 42%* | i | 36%*
COC(=O)C=C1CCC2C3CC(F)C4(O)CC(=O)CCC4(C)C3C(=O)CC12C (stereo unspecified) | · | · | i | · | · | · | · | ·
Cc1cc(C)nc(N/C(=N\S(=O)(=O)Cc2ccccc2)Nc2ccc(F)c(Cl)c2)n1 | -4 | i | i | -13* | i | i | i | i
COc1ccc(OC)c(Nc2ncnc3sc(-c4ccccc4)cc23)c1 | -9 | i | i | -11* | i | i | i | 32%*
O=C(CN1C(=O)NC(Cc2c[nH]c3ccccc23)C1=O)NCCc1ccccc1 (stereo unspecified) | -1 | i | i | i | i | · | · | ·
COc1ccc(C)cc1NC(=O)CC(O)(C(F)(F)F)C(F)(F)F | -15 | i | i | -9.6* | i | i | i | i
CN(c1ccccc1)S(=O)(=O)c1cccc(C(=O)NCC(=O)Nc2ccc(F)c(F)c2F)c1 | · | · | i | · | · | · | · | ·
O=C1C(=O)c2c(C(=O)c3ccccc3)coc2-c2ccccc21 | -33 | i | i | -15* | 7* | 60%* | i | 38%*
Cc1cccc(OC2(c3ccccc3)OC(=O)c3ccccc32)c1C (stereo unspecified) | -11 | i | i | -13* | i | 52%* | i | 42%*
NC(N)=Nc1nc(-c2ccccc2)c2ccccc2n1 | -21 | i | i | -9.6* | i | 27%* | i | i
O=C(OCc1cc(=O)n2cc(Br)ccc2n1)c1ccc(Cl)c(S(=O)(=O)NCc2ccccc2)c1 | -9 | i | i | -11* | i | i | i | i
Cc1cccc(C(=O)NC(=S)Nc2ccc(Cc3ccncc3)cc2)c1 | -4 | i | i | i | i | i | i | i
O=C(CS(=O)(=O)c1ccccc1)Nc1ncc([N+](=O)[O-])s1 | -9 | i | i | i | i | · | · | ·
CC(=O)Oc1c(S(=O)(=O)c2ccc(C)cc2)c(C)nn1C(C)(C)C | -15 | i | i | i | i | · | · | ·
Cc1ccc(S(=O)(=O)NN2C(=O)/C(=C\c3ccc(Cl)cc3)SC2=S)cc1 | -2 | i | i | i | i | · | · | ·
CCOc1cccc(CN2CCN(c3cccc(C(F)(F)F)c3)CC2)c1O | -18 | i | i | i | i | i | i | i
NC1=NC(=Nc2cccc(Cl)c2)c2ccccc21 | -17 | i | i | i | i | · | · | ·
Cc1ccc(NC(=O)c2sc3ncnc(N4CCN(c5ccccn5)CC4)c3c2C)c(C)c1 | -21 | i | i | i | i | · | · | ·
CCOc1ccc(NS(=O)(=O)c2cc(C(=O)NCCCN3CCCC3=O)ccc2C)cc1 | · | · | i | · | · | · | · | ·
N#C/C(=C\c1ccc(Sc2nc3ccccc3[nH]2)o1)c1ccccc1 | -6 | i | i | i | 13* | i | i | i
O=C(Nc1cccc(F)c1)C1CCN(C(=O)c2ccc(Br)cc2)CC1 | -14 | i | i | i | i | i | i | i
COCCC(=O)N1CCC(Oc2ccc(C(=O)NCCCC3CCCC3)cc2)CC1 | -8 | i | i | i | i | · | · | ·
SMILES | hERG protect | KCNQ1 pot | KCNK3 block | KCNK9 block | KCNQ1 block | KCNK9 block conf | Kir2-1 spec | HEK293 Tl ctr
COc1ccc(/C=N\NC(=O)c2cc(O)c(O)c(O)c2)cc1CN1CCN(c2ccc(F)cc2)CC1 | -11 | i | i | i | i | i | i | i
Cc1nc(-c2c(C(F)(F)F)noc2-c2ccc(O)cc2O)cs1 | -11 | i | i | i | i | · | · | ·
COc1ccc(NC(=O)c2oc3ccccc3c2NC(=O)c2ccco2)cc1 | -1 | i | i | -9.1* | i | i | i | i
Cc1ccc(Sc2ccc(S(=O)(=O)Nc3ccc(C(=O)O)cc3)cc2)cc1C | · | · | i | · | · | · | · | ·
Oc1ccc(/C=N/N(c2ccccc2)c2ccccc2)c(O)c1O | -37 | i | i | i | i | · | · | ·
CCOc1ccc(NS(=O)(=O)c2ccc(C(=O)N(C)Cc3cccc(OC)c3OC)cc2)cc1 | -12 | i | i | i | i | i | i | i
COCCn1c(SCC(=O)Nc2ccc3[nH]c(=O)[nH]c3c2)nc2ccccc21 | · | · | i | · | · | · | · | ·
CC(C)(C)c1cc(CNC2CS(=O)(=O)C[C@@H]2O)cc(C(C)(C)C)c1O (stereo partly specified) | -8 | i | i | i | i | · | · | ·
Cc1cc(=O)n2[nH]c(C)c(-c3ccccc3)c2n1 | -3 | i | i | i | i | · | · | ·
COc1ccccc1NS(=O)(=O)c1ccc(C(=O)Nc2ncccc2O)cc1 | · | · | i | · | · | · | · | ·
O=C(OCCN1CCOCC1)c1ccc2c(c1)OCCO2 | -3 | i | i | i | i | · | · | ·
CCCn1cnnc1CNC(=O)C1CCC(=O)N(CCCc2ccccc2)C1 (stereo unspecified) | -3 | i | i | i | i | · | · | ·
Cc1[nH]c2ccccc2c1/C=N/NC(=O)c1cccs1 | -14 | i | i | i | i | · | · | ·
CCCCN(CC)c1nc(N)c(C#N)c(CC#N)c1C#N | -7 | i | i | -11* | i | 33%* | i | 32%*
COc1ccc(-c2nn(-c3ccccc3)cc2/C=N/NC(=O)c2ccc3c(c2)OCO3)cc1 | -28 | i | · | i | i | · | · | ·
Cc1cccc(C(=O)NC(=S)NC(C)c2ccccc2)c1 (stereo unspecified) | -9 | i | i | i | i | i | i | i

High-throughput results (PubChem)
